According to ChEMBL document CHEMBL1138547, “Synthesis, biological evaluation and 2D-QSAR analysis of benzoxazoles as antimicrobial agents” (2009):
≈ marks a conversion by molar mass, not a printed value.

Experiments:
Format in all cases: functional
[1] = test system: Escherichia coli; assay: Antimicrobial activity against multidrug-resistant Escherichia coli after 24 hrs
How it was run: (§1)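 Twofold serial broth dilution in Mueller-Hinton broth. MHB was used both to dilute the bacterial suspension and for the twofold compound dilutions, giving 10^3 cfu/ml bacteria per well after inoculation. Solvent, medium and organism-only wells served as controls. Each organism was run in triplicate.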

[2] = test system: Staphylococcus aureus; assay: Antimicrobial activity against Staphylococcus aureus ATCC 25923 after 24 hrs; how it was run: as §1
[3] = test system: Klebsiella pneumoniae; assay: Antimicrobial activity against multidrug-resistant Klebsiella pneumoniae after 24 hrs; how it was run: as §1
[4] = test system: Bacillus subtilis; assay: Antimicrobial activity against Bacillus subtilis ATCC 6633 after 24 hrs
How it was run: (§2)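 MIC by twofold serial dilution in Mueller-Hinton broth (MHB); MHB also used to dilute the bacterial suspension. Wells held 10^3 cfu/ml bacteria after inoculation. Controls: 80% DMSO, 20% EtOH, methanol, DMSO, PBS, organism alone and medium alone. Triplicate in each run. MIC taken as the lowest concentration completely inhibiting macroscopic growth.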

[5] = test system: Pseudomonas aeruginosa; assay: Antimicrobial activity against Pseudomonas aeruginosa ATCC […] after 24 hrs; how it was run: as §2
[6] = test system: Klebsiella pneumoniae; assay: Antimicrobial activity against Klebsiella pneumoniae RSHM 574 after 24 hrs; how it was run: as §2
[7] = test system: Escherichia coli; assay: Antimicrobial activity against Escherichia coli ATCC 25922 after 24 hrs; how it was run: as §2
[8] = test system: Staphylococcus aureus; assay: Antimicrobial activity against multidrug-resistant Staphylococcus aureus after 24 hrs; how it was run: as §1
[9] = test system: Bacillus subtilis; assay: Antimicrobial activity against ceftriazone-resistant Bacillus subtilis after 24 hrs; how it was run: as §1
[10] = test system: Candida albicans; assay: Antimicrobial activity against Candida albicans ATCC 10231 after 24 to 48 hrs
How it was run: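 Twofold serial dilution following CLSI M27-A. Yeast suspension made at 10^4 cfu/ml by diluting a fresh culture at McFarland 0.5 (10^6 cfu/ml). Inoculated into the diluted compound, incubated at 35 °C in a humid chamber, read after 48 h. Triplicate in each run. MIC is the lowest concentration completely inhibiting macroscopic growth.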

[11] = test system: Candida albicans; assay: Antimicrobial activity against multidrug-resistant Candida albicans isolates after 24 to 48 hrs
How it was run: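 Yeast broth microdilution following CLSI M27-A, with Sabouraud dextrose medium noted for antifungal assays. Fresh cultures at McFarland 0.5 (10^6 cfu/ml) were diluted to 10^4 cfu/ml and inoculated into twofold compound dilutions. Trays were incubated at 35 °C in a humid chamber and read at 48 h, in triplicate. MIC was the lowest concentration giving complete macroscopic growth inhibition.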

[12] = Bacillus subtilis, ATCC 6633, 24 h

| Compound | MIC [1] | MIC [3] | MIC [4, 12] | MIC [5] | MIC [8] | MIC [9] | log(1/C) [4] | other results |
| --- | --- | --- | --- | --- | --- | --- | --- | --- |
| CC1COc2c(N3CCN(C)CC3)c(F)cc3c(=O)c(C(=O)O)cn1c23 (stereo not drawn) [OFLOXACIN] | 32 µg/mL (≈ 88.6 µM) | 64 µg/mL (≈ 177 µM) | 0.125 µg/mL (≈ 0.346 µM) | 8 µg/mL (≈ 22.1 µM) | 2 µg/mL (≈ 5.53 µM) | 32 µg/mL (≈ 88.6 µM) | – | MIC ([2]; ATCC 25923, 24 h): 0.25 µg/mL (≈ 0.692 µM); MIC ([6]; RSHM 574, 24 h): 0.25 µg/mL (≈ 0.692 µM); MIC ([7]; ATCC 25922, 24 h): 0.125 µg/mL (≈ 0.346 µM) |
| O=[N+]([O-])c1ccc2oc(-c3ccccc3)nc2c1 | 50 µg/mL (≈ 208 µM) | 100 µg/mL (≈ 416 µM) | 12.5 µg/mL (≈ 52 µM) | 25 µg/mL (≈ 104 µM) | 400 µg/mL (≈ 1670 µM) | 25 µg/mL (≈ 104 µM) | 4.284 | MIC ([2]; ATCC 25923, 24 h): 200 µg/mL (≈ 833 µM); MIC [10]: 100 µg/mL (≈ 416 µM); MIC ([6]; RSHM 574, 24 h): 50 µg/mL (≈ 208 µM); MIC ([7]; ATCC 25922, 24 h): 50 µg/mL (≈ 208 µM); MIC [11]: 50 µg/mL (≈ 208 µM) |
| Cc1ccc(Cc2nc3cc([N+](=O)[O-])ccc3o2)cc1 | 50 µg/mL (≈ 186 µM) | 50 µg/mL (≈ 186 µM) | 50 µg/mL (≈ 186 µM) | 50 µg/mL (≈ 186 µM) | 50 µg/mL (≈ 186 µM) | 50 µg/mL (≈ 186 µM) | 3.73 | MIC ([2]; ATCC 25923, 24 h): 50 µg/mL (≈ 186 µM); MIC [10]: 50 µg/mL (≈ 186 µM); MIC ([6]; RSHM 574, 24 h): 50 µg/mL (≈ 186 µM); MIC ([7]; ATCC 25922, 24 h): 50 µg/mL (≈ 186 µM); MIC [11]: 25 µg/mL (≈ 93.2 µM) |
| O=[N+]([O-])c1ccc2nc(-c3ccc(F)cc3)oc2c1 | 100 µg/mL (≈ 387 µM) | 100 µg/mL (≈ 387 µM) | 50 µg/mL (≈ 194 µM) | 50 µg/mL (≈ 194 µM) | 100 µg/mL (≈ 387 µM) | 25 µg/mL (≈ 96.8 µM) | 3.713 | MIC ([2]; ATCC 25923, 24 h): 100 µg/mL (≈ 387 µM); MIC [10]: 50 µg/mL (≈ 194 µM); MIC ([6]; RSHM 574, 24 h): 50 µg/mL (≈ 194 µM); MIC ([7]; ATCC 25922, 24 h): 50 µg/mL (≈ 194 µM); MIC [11]: 100 µg/mL (≈ 387 µM) |
| Cc1ccc2nc(-c3ccc(Cl)cc3Cl)oc2c1 | – | – | 25 µg/mL (≈ 89.9 µM) | – | – | – | 4.046 | – |
| Cc1ccc2nc(-c3ccc(Br)cc3)oc2c1 | – | – | 12.5 µg/mL (≈ 43.4 µM) | – | – | – | 4.363 | – |
| Cc1ccc2oc(-c3ccccc3F)nc2c1 | – | – | 25 µg/mL (≈ 110 µM) | – | – | – | 3.959 | – |
| COc1ccccc1-c1nc2ccc(C)cc2o1 | – | – | 25 µg/mL (≈ 104 µM) | – | – | – | 3.981 | – |
| C[C@@H]1[C@H](O)[C@@H](C)/C=C/C=C/C=C/C=C/C=C/C=C/C=C/[C@H](O[C@@H]2O[C@H](C)[C@@H](O)[C@H](N)[C@@H]2O)C[C@@H]2O[C@](O)(C[C@@H](O)C[C@@H](O)[C@H](O)CC[C@@H](O)C[C@@H](O)CC(=O)O[C@H]1C)C[C@H](O)[C@H]2C(=O)O [AMPHOTERICIN B] | – | – | – | – | – | – | – | MIC [10]: 1 µg/mL (≈ 1.08 µM); MIC [11]: 1 µg/mL (≈ 1.08 µM) |
| CO[C@H]1/C=C/O[C@@]2(C)Oc3c(C)c(O)c4c(O)c(c(/C=N/N5CCN(C)CC5)c(O)c4c3C2=O)NC(=O)/C(C)=C\C=C\[C@H](C)[C@H](O)[C@@H](C)[C@@H](O)[C@@H](C)[C@H](OC(C)=O)[C@@H]1C [RIFAMPIN] | 64 µg/mL (≈ 77.8 µM) | 256 µg/mL (≈ 311 µM) | – | 32 µg/mL (≈ 38.9 µM) | 8 µg/mL (≈ 9.72 µM) | 256 µg/mL (≈ 311 µM) | – | MIC ([2]; ATCC 25923, 24 h): 0.5 µg/mL (≈ 0.608 µM); MIC ([6]; RSHM 574, 24 h): 16 µg/mL (≈ 19.4 µM); MIC ([7]; ATCC 25922, 24 h): 8 µg/mL (≈ 9.72 µM) |
| Cc1ccc(-c2nc3cc(C)ccc3o2)c(C)c1 | – | – | – | – | – | – | 3.977 | – |
| GENTAMICIN SULFATE | 1 µg/mL | 64 µg/mL | – | 2 µg/mL | 1020 µg/mL | 512 µg/mL | – | MIC [2]: 0.06 µg/mL; MIC [4]: 1 µg/mL; MIC [6]: 8 µg/mL; MIC [7]: 0.5 µg/mL |
| Cc1ccc2nc(-c3ccccc3Cl)oc2c1 | – | – | – | – | – | – | 3.989 | – |
| Cc1ccc2oc(-c3ccccc3Cl)nc2c1 | – | – | 25 µg/mL (≈ 103 µM) | – | – | – | 3.989 | – |
| Cc1ccc2oc(-c3ccc([N+](=O)[O-])cc3)nc2c1 | – | – | 6.25 µg/mL (≈ 24.6 µM) | – | – | – | 4.609 | – |
| Cc1ccc2nc(-c3ccc(Cl)cc3)oc2c1 | – | – | 12.5 µg/mL (≈ 51.3 µM) | – | – | – | 4.29 | – |
| Cc1ccc2oc(-c3ccc(Cl)cc3)nc2c1 | – | – | 12.5 µg/mL (≈ 51.3 µM) | – | – | – | 4.29 | – |
| Cc1ccc2oc(-c3ccccc3)nc2c1 | – | – | 12.5 µg/mL (≈ 59.7 µM) | – | – | – | 4.224 | – |
| Cc1ccc2oc(-c3ccccc3[N+](=O)[O-])nc2c1 | – | – | 25 µg/mL (≈ 98.3 µM) | – | – | – | 4.007 | – |
| COc1ccccc1-c1nc2cc(C)ccc2o1 | – | – | 25 µg/mL (≈ 104 µM) | – | – | – | 3.981 | – |
